Experimental data as given in BindingDB's records for doi:10.1016/j.ejmech.2013.05.047 (Chulalongkorn University, 2013).

What was measured:
[1] = target: T1, Lysosomal alpha-glucosidase (Rattus norvegicus, UniProt Q6P7A9); assay: Inhibition of rat intestine maltase using maltose as substrate incubated for 10 mins prior to substrate addition measured after 40 mins by glucose oxidase colorimetric method
Method in brief: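 Crude intestinal enzyme supernatant (12,000 g, 30 min) preincubated with test compound (1 mg/mL, 10 µL) at 37 C for 10 min. Substrate in 0.1 M phosphate buffer pH 6.9 was then added: maltose 0.58 mM for maltase, sucrose 20 mM for sucrase. Incubated 40 min at 37 C, stopped by heating at 80 C for 15 min. Released glucose measured by the glucose oxidase kit. % inhibition = [(A0 − A1)/A0] × 100.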

[2] = target: T1, Lysosomal alpha-glucosidase; assay: Competitive inhibition of rat intestine maltase using maltose as substrate by Lineweaver-Burk plot analysis
Method in brief: (§1)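 Same maltase/sucrase reactions, with activity held at 0.45 (maltase) and 0.09 (sucrase) U/mg protein. Inhibitor 0 to 20.4 mM against substrate 1.0 to 20.0 mM. Vmax and Km obtained from Lineweaver–Burk intercepts and slopes. Ki (EI) from a secondary plot of slope versus inhibitor concentration; Ki′ (ESI) from a secondary plot of intercept versus inhibitor concentration.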

[3] = target: T1, Lysosomal alpha-glucosidase; assay: Non-competitive inhibition of rat intestine maltase using maltose as substrate by Lineweaver-Burk plot analysis; method in brief: as §1

T1 sequence (Q6P7A9 whole entry): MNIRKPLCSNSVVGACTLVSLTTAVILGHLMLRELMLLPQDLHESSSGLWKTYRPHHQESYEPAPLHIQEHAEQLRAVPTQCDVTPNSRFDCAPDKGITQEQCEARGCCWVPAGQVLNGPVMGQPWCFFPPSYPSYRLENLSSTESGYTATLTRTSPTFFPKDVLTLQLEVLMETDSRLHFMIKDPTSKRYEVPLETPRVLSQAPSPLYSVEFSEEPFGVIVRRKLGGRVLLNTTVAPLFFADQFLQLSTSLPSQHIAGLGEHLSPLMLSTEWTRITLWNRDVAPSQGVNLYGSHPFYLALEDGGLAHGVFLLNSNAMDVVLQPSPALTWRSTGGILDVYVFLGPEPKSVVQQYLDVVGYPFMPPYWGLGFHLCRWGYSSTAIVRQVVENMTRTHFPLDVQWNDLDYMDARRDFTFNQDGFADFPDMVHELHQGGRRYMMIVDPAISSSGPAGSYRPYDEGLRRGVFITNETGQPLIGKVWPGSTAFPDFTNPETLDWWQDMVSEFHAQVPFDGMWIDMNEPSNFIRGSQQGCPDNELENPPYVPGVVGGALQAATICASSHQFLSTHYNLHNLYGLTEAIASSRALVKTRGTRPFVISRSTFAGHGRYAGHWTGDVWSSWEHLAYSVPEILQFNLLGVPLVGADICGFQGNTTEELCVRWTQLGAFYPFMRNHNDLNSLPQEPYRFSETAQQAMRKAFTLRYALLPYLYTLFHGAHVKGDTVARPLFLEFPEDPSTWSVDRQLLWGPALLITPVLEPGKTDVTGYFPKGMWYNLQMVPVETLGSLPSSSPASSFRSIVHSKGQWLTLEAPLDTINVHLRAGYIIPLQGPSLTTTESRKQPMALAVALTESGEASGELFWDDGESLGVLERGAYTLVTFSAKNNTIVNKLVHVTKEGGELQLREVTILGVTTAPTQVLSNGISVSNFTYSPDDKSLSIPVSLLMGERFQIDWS

Structure (SMILES) | IC50 [1] [µM] | Ki [2] [µM] | Ki [3] [µM]
O=C(/C=C/c1ccc(O)c(O)c1)O[C@H]1C[C@@H](O)[C@H](O)[C@@H](O)[C@H]1O | 497 | – | –
COc1cc(/C=C/C(=O)O[C@H]2C[C@@H](O)[C@H](O)[C@@H](O)[C@H]2O)ccc1O | 21.1 | – | –
COc1cc(/C=C/C(=O)O[C@@H]2C[C@@H](O)[C@H](O)[C@@H](O)[C@H]2O)ccc1O | 51.9 | – | –

Continued by falling IC50 [1], values first:

IC50 [1] [µM] | Ki [2] [µM] | Ki [3] [µM] | Structure (SMILES)
367 | – | – | COc1ccc(/C=C/C(=O)O[C@H]2C[C@@H](O)[C@H](O)[C@@H](O)[C@H]2O)cc1O
34.7 | – | – | O=C(O)/C=C/c1ccc(O)c(O)c1 [3,4-Dihydroxycinnamate, XVII]
20.8 | – | – | COc1ccc(/C=C/C(=O)O[C@@H]2C[C@@H](O)[C@H](O)[C@@H](O)[C@H]2O)cc1O
5.31 | 23.8 | 64.5 | O=C(/C=C/c1ccc(O)c(O)c1)O[C@@H]1C[C@@H](O)[C@H](O)[C@@H](O)[C@H]1O
